In ChEMBL document CHEMBL4020804, “Minor phenolics from Angelica keiskei and their proliferative effects on Hep3B cells” (Bioorg Med Chem Lett, 2017):

Columns and labels:
Hep 3B2 [1] = test: Proliferative activity against human Hep3B cells assessed as cell viability at 0.1 uM after 4 days by cell counting method relative to control; type: functional; settings: 96 h, read-out: Activity
How it was run: (§1)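 Hep3B kept in DMEM/10% FBS, 37°C, 5% CO2, then seeded at 1×10^5 cells/ml in medium containing compound (0.1–100 μM; DMSO-only control) in monolayer. Cells were checked daily by microscope for attachment and morphology, and counted after 4 days, in triplicate, in three independent experiments. Counts are given as % of the 0 μM group.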

Hep 3B2 [2] = test: Proliferative activity against human Hep3B cells assessed as cell viability at 1 uM after 4 days by cell counting method relative to control; type: functional; settings: 96 h, read-out: Activity; how it was run: as §1
Hep 3B2 [3] = test: Proliferative activity against human Hep3B cells assessed as cell viability at 10 uM after 4 days by cell counting method relative to control; type: functional; settings: 96 h, read-out: Activity; how it was run: as §1
Hep 3B2 [4] = test: Proliferative activity against human Hep3B cells assessed as cell viability at 100 uM after 4 days by cell counting method relative to control; type: functional; settings: 96 h, read-out: Activity; how it was run: as §1
Hep 3B2 [5] = test: Proliferative activity against human Hep3B cells assessed as cell viability after 4 days by cell counting method; type: functional, cell-based; how it was run: as §1
Hep 3B2 [6] = test: Cytoprotective activity against GOX-induced oxidative stress in human Hep3B cells assessed as cell survival at 0.1 uM treated for 5 hrs with 15 mU/ml GOX challenge by MTT assay (reference value: 41.51 +/- 1.39%); type: functional; settings: read-out: Survival
Hep 3B2 [7] = test: Cytoprotective activity against GOX-induced oxidative stress in human Hep3B cells assessed as cell survival at 100 uM treated for 5 hrs with 15 mU/ml GOX challenge by MTT assay (reference value: 41.51 +/- 1.39%); type: functional; settings: read-out: Survival
Hep 3B2 [8] = test: Cytoprotective activity against GOX-induced oxidative stress in human Hep3B cells assessed as cell survival at 1 uM treated for 5 hrs with 15 mU/ml GOX challenge by MTT assay (reference value: 41.51 +/- 1.39%); type: functional; settings: read-out: Survival
Hep 3B2 [9] = test: Cytoprotective activity against GOX-induced oxidative stress in human Hep3B cells assessed as cell survival at 10 uM treated for 5 hrs with 15 mU/ml GOX challenge by MTT assay (reference value: 41.51 +/- 1.39%); type: functional; settings: read-out: Survival
NIH3T3 [10] = test: Cytoprotective activity against GOX-induced oxidative stress in mouse NIH/3T3 cells assessed as cell survival at 0.1 uM treated for 5 hrs with 15 mU/ml GOX challenge by MTT assay (reference value: 42.71 +/- 2.10%); type: functional; settings: NIH3T3, 5 h, read-out: Survival
Hep 3B2 [11] = test: Cytoprotective activity against GOX-induced oxidative stress in human Hep3B cells assessed as increase in cell survival treated for 5 hrs with 15 mU/ml GOX challenge by MTT assay; type: functional, cell-based
How it was run: (§2)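 Cells plated at 7×10^4 per well; next day exposed for 5 h to compound (0.1–100 μM) with 15 mU/ml glucose oxidase in growth medium. Viability expressed relative to GOX-free cells; α-tocopherol positive control.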

NIH3T3 [12] = test: Cytoprotective activity against GOX-induced oxidative stress in mouse NIH/3T3 cells assessed as cell survival at 1 uM treated for 5 hrs with 15 mU/ml GOX challenge by MTT assay (reference value: 42.71 +/- 2.10%); type: functional; settings: NIH3T3, 5 h, read-out: Survival
NIH3T3 [13] = test: Cytoprotective activity against GOX-induced oxidative stress in mouse NIH/3T3 cells assessed as cell survival at 10 uM treated for 5 hrs with 15 mU/ml GOX challenge by MTT assay (reference value: 42.71 +/- 2.10%); type: functional; settings: NIH3T3, 5 h, read-out: Survival
NIH3T3 [14] = test: Cytoprotective activity against GOX-induced oxidative stress in mouse NIH/3T3 cells assessed as cell survival at 100 uM treated for 5 hrs with 15 mU/ml GOX challenge by MTT assay (reference value: 42.71 +/- 2.10%); type: functional; settings: NIH3T3, 5 h, read-out: Survival
NIH3T3 [15] = test: Cytoprotective activity against GOX-induced oxidative stress in mouse NIH/3T3 cells assessed as increase in cell survival treated for 5 hrs with 15 mU/ml GOX challenge by MTT assay; type: functional, cell-based; how it was run: as §2
Hep 3B2 [16] = test: Cytoprotective activity against GOX-induced cytotoxicity in human Hep3B cells assessed as LDH release at 0.1 uM treated for 5 hrs with 15 mU/ml GOX challenge by spectrophotometric method (reference value: 60.94 +/- 1.18%); type: functional
Hep 3B2 [17] = test: Cytoprotective activity against GOX-induced cytotoxicity in human Hep3B cells assessed as LDH release at 1 uM treated for 5 hrs with 15 mU/ml GOX challenge by spectrophotometric method (reference value: 60.94 +/- 1.18%); type: functional
Hep 3B2 [18] = test: Cytoprotective activity against GOX-induced cytotoxicity in human Hep3B cells assessed as LDH release at 10 uM treated for 5 hrs with 15 mU/ml GOX challenge by spectrophotometric method (reference value: 60.94 +/- 1.18%); type: functional
Hep 3B2 [19] = test: Cytoprotective activity against GOX-induced cytotoxicity in human Hep3B cells assessed as LDH release at 100 uM treated for 5 hrs with 15 mU/ml GOX challenge by spectrophotometric method (reference value: 60.94 +/- 1.18%); type: functional
Hep 3B2 [20] = test: Cytoprotective activity against GOX-induced cytotoxicity in human Hep3B cells assessed as decrease in LDH release treated for 5 hrs with 15 mU/ml GOX challenge by spectrophotometric method; type: functional, cell-based
NIH3T3 [21] = test: Cytoprotective activity against GOX-induced cytotoxicity in mouse NIH/3T3 cells assessed as LDH release at 0.1 uM treated for 5 hrs with 15 mU/ml GOX challenge by spectrophotometric method (reference value: 63.34 +/- 1.85%); type: functional
NIH3T3 [22] = test: Cytoprotective activity against GOX-induced cytotoxicity in mouse NIH/3T3 cells assessed as LDH release at 1 uM treated for 5 hrs with 15 mU/ml GOX challenge by spectrophotometric method (reference value: 63.34 +/- 1.85%); type: functional
NIH3T3 [23] = test: Cytoprotective activity against GOX-induced cytotoxicity in mouse NIH/3T3 cells assessed as LDH release at 10 uM treated for 5 hrs with 15 mU/ml GOX challenge by spectrophotometric method (reference value: 63.34 +/- 1.85%); type: functional
NIH3T3 [24] = test: Cytoprotective activity against GOX-induced cytotoxicity in mouse NIH/3T3 cells assessed as LDH release at 100 uM treated for 5 hrs with 15 mU/ml GOX challenge by spectrophotometric method (reference value: 63.34 +/- 1.85%); type: functional
NIH3T3 [25] = test: Cytoprotective activity against GOX-induced cytotoxicity in mouse NIH/3T3 cells assessed as decrease in LDH release treated for 5 hrs with 15 mU/ml GOX challenge by spectrophotometric method; type: functional, cell-based
Hep 3B2 [26] = test: Cytotoxicity against human Hep3B cells assessed as effect on cell attachment at 0.1 to 100 uM measured every day during 4 days incubation period by microscopic method; type: cell-based; settings: hep 3b2, 96 h; how it was run: as §1
Hep 3B2 [27] = test: Cytotoxicity against human Hep3B cells assessed as effect on cell morphology at 0.1 to 100 uM measured every day during 4 days incubation period by microscopic method; type: cell-based; settings: hep 3b2, 96 h; how it was run: as §1

Compound | viability at 0.1 µM (Hep 3B2 [6]) | viability at 100 µM (Hep 3B2 [7]) | viability at 1 µM (Hep 3B2 [8]) | viability at 10 µM (Hep 3B2 [9]) | viability at 0.1 µM (NIH3T3 [10]) | Activity (Hep 3B2 [11]) | viability at 1 µM (NIH3T3 [12]) | viability at 10 µM (NIH3T3 [13]) | viability at 100 µM (NIH3T3 [14]) | Activity (NIH3T3 [15]) | Activity (Hep 3B2 [16]) | Activity (Hep 3B2 [17]) | Activity (Hep 3B2 [18]) | Activity (Hep 3B2 [19]) | Activity (Hep 3B2 [20]) | Activity (NIH3T3 [21]) | Activity (NIH3T3 [22]) | Activity (NIH3T3 [23]) | Activity (NIH3T3 [24]) | Activity (NIH3T3 [25]) | further results
C/C(=C\Cc1c(O)ccc(C(=O)/C=C/c2ccc(O)cc2)c1O)CCC(=O)O | 44.3% | 74.1% | 45.5% | 57.1% | 43.2% | Dose-dependent effect | 44.7% | 57.8% | 74.5% | Dose-dependent effect | 30.97% | 20.34% | 16.93% | 7.6% | Dose-dependent effect | 36.37% | 20.71% | 18.78% | 6.96% | Dose-dependent effect | viability at 0.1 µM (Hep 3B2 [1]): 100%; viability at 1 µM (Hep 3B2 [2]): 100%; viability at 10 µM (Hep 3B2 [3]): 107%; viability at 100 µM (Hep 3B2 [4]): 115%; Activity (Hep 3B2 [5]): Dose-dependent effect; Activity (Hep 3B2 [26]): Non-Toxic; Activity (Hep 3B2 [27]): Non-Toxic
Cc1c(C)c2c(c(C)c1O)CC[C@@](C)(CCC[C@H](C)CCC[C@H](C)CCCC(C)C)O2 [ALPHA-TOCOPHEROL] | 62.2% | 79.6% | 66.8% | 70.7% | 61.2% | Dose-dependent effect | 65.8% | 69.1% | 77.9% | Dose-dependent effect | 25.13% | 21.14% | 18.89% | 13% | Dose-dependent effect | 26.51% | 22.37% | 15.02% | 10.51% | Dose-dependent effect | –
O=C(/C=C/c1ccc(O)cc1)c1ccc(O)cc1O [ISOLIQUIRITIGENIN] | 41.9% | 75.3% | 62.9% | 66.2% | 44.8% | Dose-dependent effect | 59.2% | 71.9% | 82.9% | Dose-dependent effect | 27.14% | 24.29% | 21.06% | 10.1% | Dose-dependent effect | 44.26% | 26.03% | 22.67% | 8.85% | Dose-dependent effect | viability at 0.1 µM (Hep 3B2 [1]): 101%; viability at 1 µM (Hep 3B2 [2]): 103%; viability at 10 µM (Hep 3B2 [3]): 109%; viability at 100 µM (Hep 3B2 [4]): 126%; Activity (Hep 3B2 [5]): Dose-dependent effect; Activity (Hep 3B2 [26]): Non-Toxic; Activity (Hep 3B2 [27]): Non-Toxic
CC(C)=CCCC(C)(O)C1Cc2c(O)ccc(C(=O)/C=C/c3ccc(O)cc3)c2O1 (stereo not given) | 42.9% | 76% | 49% | 62.1% | 43.5% | Dose-dependent effect | 44.4% | 57.5% | 77.8% | Dose-dependent effect | 25.13% | 19.53% | 19.08% | 8.14% | Dose-dependent effect | 27.7% | 21.87% | 15% | 12.35% | Dose-dependent effect | viability at 0.1 µM (Hep 3B2 [1]): 100%; viability at 1 µM (Hep 3B2 [2]): 102%; viability at 10 µM (Hep 3B2 [3]): 104%; viability at 100 µM (Hep 3B2 [4]): 113%; Activity (Hep 3B2 [5]): Dose-dependent effect; Activity (Hep 3B2 [26]): Non-Toxic; Activity (Hep 3B2 [27]): Non-Toxic
O=C1CC(c2ccc(O)cc2)Oc2cc(O)ccc21 (racemic) | 70.7% | 112% | 88.4% | 98.8% | 74.1% | Dose-dependent effect | 88.4% | 111% | 126% | Dose-dependent effect | 11.57% | 6.83% | 4.93% | 3.82% | Dose-dependent effect | 18.42% | 7.85% | 5.51% | 2.63% | Dose-dependent effect | viability at 0.1 µM (Hep 3B2 [1]): 100%; viability at 1 µM (Hep 3B2 [2]): 104%; viability at 10 µM (Hep 3B2 [3]): 112%; viability at 100 µM (Hep 3B2 [4]): 135%; Activity (Hep 3B2 [5]): Dose-dependent effect; Activity (Hep 3B2 [26]): Non-Toxic; Activity (Hep 3B2 [27]): Non-Toxic
C/C=C(/C)C(=O)O[C@@H]1c2c(ccc3ccc(=O)oc23)OC(C)(C)[C@@H]1O[C@@H]1O[C@H](CO)[C@@H](O)[C@H](O)[C@H]1O | 59.2% | 91.2% | 65.3% | 76.9% | 58.6% | Dose-dependent effect | 64.5% | 75.8% | 93.8% | Dose-dependent effect | 28.01% | 19.57% | 10.28% | 6.16% | Dose-dependent effect | 29.9% | 21.12% | 9.25% | 5.75% | Dose-dependent effect | viability at 0.1 µM (Hep 3B2 [1]): 101%; viability at 1 µM (Hep 3B2 [2]): 102%; viability at 10 µM (Hep 3B2 [3]): 113%; viability at 100 µM (Hep 3B2 [4]): 114%; Activity (Hep 3B2 [5]): Dose-dependent effect; Activity (Hep 3B2 [26]): Non-Toxic; Activity (Hep 3B2 [27]): Non-Toxic
